pIC50: −log10 of the molar value. The source made the active and inactive calls. The rule behind the calls is not given here.

In data set [1] the test system is Liver. The experiment in a line: Metabolic stability in human liver S9 fraction assessed as parent compound remaining at 1 uM after 60 mins relative to control. Conditions: s9, 1 h. The format is ADME, tissue-based.
Data set [2] is described as follows: Metabolic stability in monkey liver S9 fraction assessed as parent compound remaining at 1 uM after 60 mins relative to control. Type of data set: ADME, tissue-based, Macaca mulatta. Particulars: rhesus monkey, s9, 1 h.
Data set [3] relates to Rattus norvegicus. Description: Inhibition of rat sperm total motility at 5 mg/kg administered daily via oral gavage for 3 days by SYTO staining based microscopic method. Type of data set: functional, organism-based. The essentials:
(§1)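 Male rats were dosed daily by oral gavage, either at 5, 10 or 20 mg/kg for 3 days, or at 5 mg/kg for 3, 6, 9 or 12 days. Animals were then sacrificed and cauda epididymal sperm collected. Total and progressive motility were measured by CASA and compared with untreated controls. Values are mean ± SEM of three experiments.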

Data set [4] deals with Na+/K+ ATPase alpha-3/beta-1 (Rattus norvegicus, UniProt P06687+P07340). The experiment in a line: Inhibition of recombinant rat Na+/K+-ATPase alpha3/beta1 expressed in baculovirus infected insect Sf9 cell membranes using [gamma-32P]ATP as substrate preincubated for 20 mins followed by substrate addition measured after 30 mins by liquid scintillation counting. A digest of the protocol: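 Rat α/β1 isoforms were expressed in baculovirus-infected Sf9 cells (72 h, 27 °C), washed in 10 mM imidazole-HCl pH 7.5 with 1 mM EGTA, and homogenised. Homogenates were assayed in 120 mM NaCl, 30 mM KCl, 3 mM MgCl₂, 0.2 mM EGTA and 30 mM Tris-HCl pH 7.4. Reactions were started with 2 mM γ[³²P]-ATP (final) and run 30 min at 37 °C. Released ³²Pi was extracted as phosphomolybdate into isobutanol and scintillation counted. IC50 came from single-site dose–response fits.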

The test system of data set [5] is Rattus norvegicus. The experiment in a line: Inhibition of rat sperm total motility at 5 mg/kg administered daily via oral gavage for 6 to 12 days by SYTO staining based microscopic method relative to control. The format is functional. A digest of the protocol:
as §1

Data set [6] deals with Liver. Description: Metabolic stability in dog liver S9 fraction assessed as parent compound remaining at 1 uM after 60 mins relative to control. Particulars: s9, 1 h. Type of data set: ADME, tissue-based, Canis lupus familiaris.
The subject of data set [7] is Rattus norvegicus. Description: Inhibition of rat sperm progressive motility at 5 mg/kg administered daily via oral gavage for 6 to 12 days by SYTO staining based microscopic method relative to control. The format is functional. The essentials:
as §1

Data set [8] in a line: Apparent permeability from basolateral side to apical side in human Caco2 cells assessed as drug recovery at 1 uM after 60 mins by HPLC-MS analysis. The format is ADME, cell-based. Particulars: caco-2, 1 h. In general terms: Caco-2 cells form a polarised layer with tight junctions and transporters.
Data set [9] has as its system Liver. The experiment in a line: Metabolic stability in mouse liver S9 fraction assessed as parent compound remaining at 1 uM after 60 mins relative to control. The format is ADME, tissue-based. Conditions: s9, 1 h.
Data set [10] is described as follows: Apparent permeability from apical side to basolateral side in human Caco2 cells at 1 uM after 60 mins by HPLC-MS analysis. The format is ADME, cell-based. Conditions: caco-2, 1 h. The essentials: (§2)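 Caco-2 monolayers were grown on Transwell filters, with test compound at 1 × 10^-6 M. Apical-to-basolateral flux was run at 37 °C with shaking, at pH 6.5 apical and pH 7.4 basolateral. Donor was sampled over 0–60 min and receiver at 60 min. Compound was quantified by full-scan HPLC-MS. Apparent permeability and percent recovery were derived from two determinations.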

Data set [11] relates to Rattus norvegicus. Description: Inhibition of rat sperm progressive motility at 5 mg/kg administered daily via oral gavage for 3 days by SYTO staining based microscopic method. The format is functional, organism-based. The essentials:
as §1

Data set [12] can be described thus: Apparent permeability from apical side to basolateral side in human Caco2 cells assessed as drug recovery at 1 uM after 60 mins by HPLC-MS analysis. The format is ADME, cell-based. Particulars: caco-2, 1 h. A digest of the protocol:
as §2

The test system of data set [13] is Rattus norvegicus. Description: Inhibition of rat sperm movement at 20 mg/kg administered via oral gavage for 3 days by SYTO staining based microscopic method relative to control. The format is functional. Particulars: 72 h. The essentials:
as §1

Data set [14] concerns the target Voltage-gated inwardly rectifying potassium channel KCNH2 (Homo sapiens, UniProt Q12809). The experiment in a line: Displacement of Tracer Red from human ERG expressed in cell membranes up to 60 uM by fluorescence polarization assay. The essentials: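 Competitive fluorescence polarization displacement of a fluorescently tagged hERG ligand used membranes from cells stably expressing hERG. Compounds were tested up to 60 μM.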
(Fluorescence polarisation rises when a labelled molecule tumbles more slowly, as on binding a larger partner.)

Data set [15] concerns Liver. Description: Metabolic stability in rat liver S9 fraction assessed as parent compound remaining at 1 uM after 60 mins relative to control. The format is ADME, tissue-based. Particulars: s9, 1 h.
A further data set concerns MCF7. The experiment in a line: Antiproliferative activity against human MCF7 cells up to 100 uM after 72 hrs by AlamarBlue assay. Type of data set: cell-based. Particulars: mcf7, 72 h.
Data set [16] in a line: Apparent permeability from basolateral side to apical side in human Caco2 cells at 1 uM after 60 mins by HPLC-MS analysis. The format is ADME, cell-based. Conditions: caco-2, 1 h.
For data set [17], the target named is Na+/K+ ATPase alpha-1/beta-1 (Rattus norvegicus, UniProt P06685+P07340). Description: Inhibition of recombinant rat Na+/K+-ATPase alpha1/beta1 expressed in baculovirus infected insect Sf9 cell membranes using [gamma-32P]ATP as substrate preincubated for 20 mins followed by substrate addition measured after 30 mins by liquid scintillation counting. A digest of the protocol:
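Rat α/β1 isoforms were expressed in baculovirus-infected Sf9 cells (72 h, 27 °C), washed in 10 mM imidazole-HCl pH 7.5 with 1 mM EGTA, and homogenised. Homogenates were assayed in 120 mM NaCl, 30 mM KCl, 3 mM MgCl₂, 0.2 mM EGTA and 30 mM Tris-HCl pH 7.4. Reactions were started with 2 mM γ[³²P]-ATP (final) and run 30 min at 37 °C. Released ³²Pi was extracted as phosphomolybdate into isobutanol and scintillation counted. Activity was taken as the 1 mM ouabain-sensitive fraction. IC50 came from single-site dose–response fits.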

Voltage-gated inwardly rectifying potassium channel KCNH2, sequence (Q12809 whole entry): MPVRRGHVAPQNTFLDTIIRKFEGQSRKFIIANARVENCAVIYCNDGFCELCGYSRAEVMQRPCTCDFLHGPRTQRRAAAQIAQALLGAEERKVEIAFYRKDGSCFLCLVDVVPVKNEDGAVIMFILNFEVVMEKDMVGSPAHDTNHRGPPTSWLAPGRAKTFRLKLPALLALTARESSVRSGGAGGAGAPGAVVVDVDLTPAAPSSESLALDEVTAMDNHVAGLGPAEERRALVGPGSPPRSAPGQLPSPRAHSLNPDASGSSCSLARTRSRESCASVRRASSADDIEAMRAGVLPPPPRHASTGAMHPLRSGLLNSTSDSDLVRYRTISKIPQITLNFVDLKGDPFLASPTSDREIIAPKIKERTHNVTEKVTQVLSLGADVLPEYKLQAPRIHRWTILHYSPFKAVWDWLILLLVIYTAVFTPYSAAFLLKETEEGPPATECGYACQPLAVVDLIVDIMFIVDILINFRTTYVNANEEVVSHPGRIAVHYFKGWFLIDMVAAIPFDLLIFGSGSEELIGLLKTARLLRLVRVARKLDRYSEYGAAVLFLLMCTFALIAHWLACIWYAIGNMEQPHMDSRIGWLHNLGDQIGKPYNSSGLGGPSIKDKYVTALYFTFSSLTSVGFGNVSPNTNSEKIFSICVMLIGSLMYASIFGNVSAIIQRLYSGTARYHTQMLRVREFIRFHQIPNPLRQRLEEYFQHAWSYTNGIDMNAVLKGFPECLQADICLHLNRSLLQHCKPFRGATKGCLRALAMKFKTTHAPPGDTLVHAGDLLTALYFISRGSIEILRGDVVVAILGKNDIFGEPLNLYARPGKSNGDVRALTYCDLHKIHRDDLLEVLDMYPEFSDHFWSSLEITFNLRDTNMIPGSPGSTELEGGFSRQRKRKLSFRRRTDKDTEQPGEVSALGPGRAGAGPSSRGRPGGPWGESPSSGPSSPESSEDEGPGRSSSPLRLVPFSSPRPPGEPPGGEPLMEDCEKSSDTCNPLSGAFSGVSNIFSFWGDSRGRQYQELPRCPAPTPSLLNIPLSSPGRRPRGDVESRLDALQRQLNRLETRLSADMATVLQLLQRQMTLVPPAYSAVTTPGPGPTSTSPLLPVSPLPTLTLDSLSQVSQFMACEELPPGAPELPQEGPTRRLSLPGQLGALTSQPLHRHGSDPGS

Broadly, the pIC50 is the negative decadic logarithm of the IC50, by convention in mol/L. The inhibition in vivo is how much of the control response was suppressed. Broadly, the Papp is a coefficient for how fast a substance crosses the barrier. As for `C[C@]12C[C@@H](O)[C@H]3[C@@H](CC[C@]4(O)C[C@@H](O)C[C@@H](O)[C@]34CO)[C@@]1(O)CC[C@@H]2c1cn(Cc2ccccc2)nn1`, the Stability in the data set on Liver [1] is 107%; in data set [2], 89%; in the data set on Liver [6], 99%; in the data set with Liver [9], 76%; with Liver [15] it was 95%. Moreover, the inhibition result in the data set with Rattus norvegicus [3] and with Rattus norvegicus [11] was “Active” in each case. The pIC50 in [4] and in [17] was below 4.00 throughout. For the same compound, the inhibition in vivo at 5 mg/kg in the data set with Rattus norvegicus [5] turned out to be 40%; in the data set on Rattus norvegicus [7] it was 50%. Further, the results for the Drug recovery in data set [8] and in data set [12] were 98% and 94%, respectively. The Papp is below 2 nm/s in data set [10] and 3 nm/s in data set [16]. This compound registered an inhibition in vivo at 20 mg/kg in the data set on Rattus norvegicus [13] of 50%. The “inhibition (INH)” value in data set [14] is reported as “Not Active”. Moreover, the Activity entry in the data set on MCF7 is given as “Non-Toxic”.

The record behind these values is ChEMBL document CHEMBL4033781 (J Med Chem, 2018).
